# Only some compounds are listed: those with a hit (about 2.4% of all), similar ones and a draw of the others.
# DNMT1 inh: human DNMT1 methyltransferase inhibitors, primary screen, biochemical, molecular beacon, fluorescence, HinP1I cleavage, uHTS | AID 588458, 2011 | inhibition (reported as % activation of signal), % at 10 µM | 360,000 compounds, 0.83% hits; in the data active = inhibition above about 50%
# Scp-1 inhibitor: Scp-1 phosphatase inhibitors, primary screen, biochemical, colorimetric, uHTS. inhibition, % at 20 µM. AID 493091, 2011. Carboxy-terminal domain RNA polymerase II polypeptide A small phosphatase 1 (Homo …. Recombinant Scp1, phosphopeptide, malachite green phosphate absorbance. 340,000 compounds, 0.88% hits;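 active = inhibition above about 50% at 20 µM, limit read from the data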
# Target sequence (Q9GZU7 76-261 limits assumed): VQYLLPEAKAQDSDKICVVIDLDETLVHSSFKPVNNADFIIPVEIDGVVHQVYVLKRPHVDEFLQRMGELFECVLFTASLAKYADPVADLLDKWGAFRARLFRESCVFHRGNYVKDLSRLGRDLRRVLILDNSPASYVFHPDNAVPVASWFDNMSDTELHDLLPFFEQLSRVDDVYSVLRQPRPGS
#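 Incubation: 45 min enzyme reaction at room temperature / System: truncated SCP-1 phosphatase (76-261aa) / Reagent: Phospho 17-mer peptide substrate / Buffer or medium: Acidic Tris acetate buffer with magnesium and detergent / Signal: absorbance at 630 nm / Doses: one concentration, 20 µM, with 1.0% DMSO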
# STEP block: STEP phosphatase inhibitors, primary screen, biochemical, fluorescence intensity, uHTS | inhibition, % at 20 µM | recombinant STEP, OMFP fluorogenic substrate | AID 588621, 2011 | Tyrosine-protein phosphatase non-receptor type 5 (Homo sapiens), P54829 | 360,000 compounds, 0.25% hits;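 active = inhibition at 20 µM, scaled per plate between control wells, above about 37%, limit read from the data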
#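 System: isolated STEP enzyme; schedule: 20 min enzyme reaction at room temperature, protected from light; medium: Bis-Tris buffer pH 6.0, 2.5 mM DTT, 0.005% Tween 20; signal: fluorescence, 480/540 nm; dosing: single compound dose of 20 µM, 1% DMSO final; also added: OMFP substrate, 25 µM final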
# LMPTP block: LMPTP phosphatase inhibitors, primary screen, biochemical, fluorescence intensity, uHTS; recombinant LMPTP-A, OMFP fluorogenic substrate; inhibition, % at 20 µM; 360,000 compounds, 0.22% hits; Low molecular weight phosphotyrosine protein phosphatase (Homo sapiens), P24666; AID 651560, 2012;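 active = compounds that cut the enzyme signal by at least half of the control window in the single-dose screen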
# Target sequence (P24666 whole entry, looked up): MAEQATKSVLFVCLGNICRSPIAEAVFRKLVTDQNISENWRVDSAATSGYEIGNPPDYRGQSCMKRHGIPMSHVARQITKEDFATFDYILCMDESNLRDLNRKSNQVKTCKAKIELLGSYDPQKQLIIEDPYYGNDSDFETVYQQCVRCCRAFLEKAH
#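 test system = LMPTP-A | amount = 0.625 nM LMPTP-A final | reagent = fluorogenic phosphatase substrate OMFP at 400 µM final | incubation = 50 min at room temperature | benchmarks = no-enzyme low control, uninhibited high control | medium = Bis-Tris pH 6.0, DTT, detergent | signal = fluorescence intensity of OMFP turnover product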
# NadD inh: inhibitors of S. aureus NadD, primary screen, biochemical, colorimetric, uHTS; Nicotinate-nucleotide adenylyltransferase NadD (Staphylococcus aureus N315); purified NadD enzyme, colorimetric absorbance read-out; inhibition, % at 20 µM; 360,000 compounds, 0.78% hits; AID 602399, 2012; in the data active = inhibition above about 26%
# SUMO1-SIM PPI: modulators of SUMO1 protein-protein interactions, primary screen, biochemical, uHTS; Small ubiquitin-related modifier 1 (Homo sapiens), P63165; SUMO1 binding to a labelled peptide, TR-FRET, 1 h; inhibition, % at 20 µM; 360,000 compounds, 0.33% hits; AID 602429, 2012; in the data active = inhibition above about 37%
# Target sequence (P63165 whole entry, looked up): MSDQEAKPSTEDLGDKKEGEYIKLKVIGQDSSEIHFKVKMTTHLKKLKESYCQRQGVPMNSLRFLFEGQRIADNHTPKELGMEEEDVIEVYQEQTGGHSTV
# Numbers stand for hits; n = inactive; x = no result given; + = active, no number.
SMILES,DNMT1 inh,Scp-1 inhibitor,STEP block,LMPTP block,NadD inh,SUMO1-SIM PPI
CCCCc1cc2ccccc2c(OCCN(C)C)n1,n,n,n,n,n,n
c1nc(SSc2ncnc3nc[nH]c23)c2[nH]cnc2n1,n,n,n,47.4,n,n
COc1cc(/C=C(\C#N)c2nc3ccccc3o2)ccc1O,n,n,n,n,n,n
CC(C)Nc1ncnc2c1cnn2-c1ccc(Cl)cc1,86,n,n,n,n,n
CC1(C)CC(N2CCN(Cc3ccccc3)CC2)=CC(=[N+]2CCCCC2)C1,n,106,n,n,n,n
O=C1/C(=C/c2c[nH]c3ccccc23)CCC/C1=C\c1c[nH]c2ccccc12,n,n,n,n,n,n
CN(Cc1ccccc1)C1=CC(=[N+]2CCCCC2)CC(C)(C)C1,n,104,n,n,n,n
COc1ccc2nc3cc(Cl)ccc3c(Nc3cc(CN4CCCC4)c(O)c(CN4CCCC4)c3)c2n1,65,x,n,50,n,n
CCOC(=O)c1nn(-c2ccccc2)c(=O)cc1OCC(=O)Nc1cc(C)ccc1OC,n,n,n,n,n,n
CC1CCc2c(sc3ncn(CC(=O)N=Nc4c(O)[nH]c5ccccc45)c(=O)c23)C1 (centres undefined),54,n,n,n,n,n
Cc1sc(NC(=O)CSc2nnc3scc(-c4ccccc4)n23)c(C#N)c1C,n,n,n,n,n,45
S=C(c1ccc(Cl)cc1)N1CCN(Cc2ccccc2)CC1,n,n,n,n,n,n
C/C(Cl)=C\CSc1nnc2n(N)c(=O)c3ccccc3n12,n,n,n,n,n,n
CCN(Cc1ccccc1)Cc1c(C)[nH]c2c(C)c(C)ccc2c1=O,n,n,n,n,n,n
O=C(NCC1CCCO1)c1c(O)nc2sccn2c1=O (centres undefined),n,n,n,n,n,n
O=C(NCCCNC(=O)c1cnccn1)c1ccc(Cl)cc1,n,n,n,n,n,n
CC(=O)Nc1ccc(S(=O)(=O)N(C)CC(=O)N(C)Cc2sccc2C)cc1,n,n,n,n,n,n
O=C(/C=C/c1ccco1)NCc1ccc(F)cc1,n,n,n,n,n,n
Cc1ccc(-c2ccc(C(=O)NCc3ccc(Cl)cc3)o2)c2ccccc12,n,n,n,n,27,n
O=C(O)c1cc([N+](=O)[O-])ccc1N1CCCCC1,n,n,n,n,n,n
C[C@H]1CN([C@@H](C)CO)C(=O)CCCn2nncc2CO[C@H]1CN(C)S(=O)(=O)c1ccc(Cl)cc1,n,x,n,n,n,n
CCCCCCc1cc2cc(C(=O)NCc3ccccc3)c(=N)oc2cc1O,n,n,n,n,31,n
OC(c1ccccn1)C1CCN(Cc2nc(C(c3ccccc3)c3ccccc3)no2)CC1 (centres undefined),n,n,n,n,n,n
C1CCC(NC2=NCCC2)CC1,n,n,n,n,n,n
CCOc1cc(/C=C(/C#N)C(=O)Nc2ccc(OC)cc2)ccc1OCc1ccc(C(=O)O)cc1,n,n,n,80.3,n,n
SMILES,DNMT1 inh,Scp-1 inhibitor,STEP block,LMPTP block,NadD inh,SUMO1-SIM PPI
O=c1cc(-c2ccccc2)oc2cc(O)c(O)c(O)c12,n,n,n,n,n,n
Cc1c(C(=O)OCC(C)C)[nH]c2c1C(=O)CC(c1ccco1)C2 (centres undefined),n,n,n,69,n,n
Cc1cc(C)cc(NC(=O)c2ccc(CNc3c(N4CCOCC4)c(=O)c3=O)cc2)c1,n,n,n,n,n,42.1
Cc1ccc(NC(=S)NN(C)c2nc(C)cnc2C)cc1,n,n,n,n,n,40
C=CCOc1ccccc1CN(C(=O)CCl)c1ccc2c(c1)OCO2,79,n,n,n,n,n
Cc1ccccc1NCC(=O)N/N=C/c1c(C)c(C(=O)c2ccc(Cl)cc2)n2ccccc12,n,n,n,n,n,n
Cc1ccc(NC(=O)CN2C(=O)S/C(=C\c3ccc(C(=O)O)cc3)C2=O)cc1,n,n,n,n,n,n
O=C(NCc1cccc(C(F)(F)F)c1)C1CCCN(c2ncccn2)C1 (centres undefined),n,n,n,n,n,n
C=C(C)C(=O)Nc1cccc(C2=NOC3(C2)C[C@@H](C(N)=O)N(C(=O)c2ccc(Cl)cc2)C3)c1 (some centres undefined),x,70.6,x,x,x,x
COC(=O)c1sc(NC(=S)NC(=O)c2ccccc2F)nc1C,n,n,n,73,n,n
Cc1cccc(N2C(=O)CC(Sc3nc(C)cc(C)n3)C2=O)c1 (centres undefined),n,n,n,n,n,n
Oc1ccc2ccccc2c1/C=N/Nc1ccccc1,n,n,52,n,n,n
O=C(O)COc1ccccc1C(Nc1ccccn1)c1cc(Cl)c2cccnc2c1O (centres undefined),n,n,n,n,38,n
COC(=O)Oc1nsnc1N1CCOCC1,n,70,n,n,n,n
O=Cc1ccc(-c2cccs2)s1,n,n,n,n,n,n
CN(/N=C/c1ccc(O)cc1O)c1nc(-c2ccccc2)cc(-c2ccccc2)n1,n,n,n,n,33,n
Cc1nc2ccccc2c2oc(C(=O)N3CCN(c4ccc([N+](=O)[O-])cc4)CC3)cc12,n,n,n,n,n,50.4
N=C1/C(=C\c2ccc(-c3cccc(C(=O)O)c3)o2)C(=O)N=C2SC=C(c3ccccc3)N12,90,72,n,80,49,89
COc1ccc(N2CCN(S(=O)(=O)c3ccc(C(=O)NC4CCCC4)cc3)CC2)cc1,n,n,n,n,n,51
O=c1c(O)cccc2cc(O)c(O)c(O)c12,95.0,73.1,98.5,89.7,n,104.0
